Activity data for three compounds are collected here from ChEMBL document CHEMBL1268852, “Quercetin prevents unloading-derived disused muscle atrophy by attenuating the induction of ubiquitin ligases in tail-suspension mice” (J Nat Prod, 2010).

Calls of active or inactive are those of the source. The calls are words filed in the database; no cut-off is given here.

What all share (type): functional, organism-based
Test [1] concerns Mus musculus. As to the kind of experiment: Reduction of gastrocnemius muscle weight loss in C57BL/6 mouse tail suspension model at 2.5 pmol administered in gastrocnemius muscle qd for 10 days relative to whole body weight.
For test [2], the system named is Mus musculus. Kind of test: Reduction of atrogin-1 mRNA expression in gastrocnemius muscle of C57BL/6 mouse tail suspension model at 2.5 pmol administered in gastrocnemius muscle qd for 10 days by RT-PCR analysis. Put shortly:
(§1)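 Male C57BL/6 mice, 7 weeks old, injected intramuscularly in one gastrocnemius with 2.5 pmol/leg in saline/0.1% propylene glycol every 24 h; vehicle went into the contralateral leg. Tail suspension lasted 10 days and ground mice served as controls. Gastrocnemius taken 6 h after the last dose. mRNA measured by real-time PCR and given as % of the vehicle-ground level; mean ± SE, n=4.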

Test [3] concerns Mus musculus. Kind of test: Reduction of MuRF-1 mRNA expression in gastrocnemius muscle of C57BL/6 mouse tail suspension model at 2.5 pmol administered in gastrocnemius muscle qd for 10 days by RT-PCR analysis. Put shortly:
as §1

The test system of test [4] is Mus musculus. As to the kind of experiment: […] of lipid peroxidation in gastrocnemius muscle of C57BL/6 mouse tail suspension model assessed as decrease of thiobarbituric acid-reactive substance level at 2.5 pmol administered in gastrocnemius muscle qd for 10 days by RT-PCR analysis. The method, boiled down:
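Male C57BL/6 mice, 7 weeks old. Compound in 0.9% saline with 0.1% propylene glycol, 2.5 pmol/leg (50 µL) injected into one gastrocnemius and vehicle into the other, given every 24 h. Tail suspension began 24 h after the first dose and lasted 10 days; ground mice served as controls. Muscle taken 6 h after the day-10 dose. TBARS measured by fluorescence ([…]) against a tetraethoxypropane standard; n=4, two-way ANOVA.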

Take `O=c1c(O)c(-c2ccc(O)c(O)c2)oc2cc(O)cc(O)c12`: the result in the test with Mus musculus [1], in the test with Mus musculus [2], with Mus musculus [3] and in the test with Mus musculus [4] was Active.
As for `CC(=O)N[C@@H](CS)C(=O)O`, the outcome in the test with Mus musculus [1] and with Mus musculus [4] was Active.
For `O=c1cc(-c2ccccc2)oc2ccccc12`, the outcome in the test on Mus musculus [2], in the test on Mus musculus [3] and in the test with Mus musculus [4] was inactive.
